In ChEMBL document CHEMBL3286386, “One-pot synthesis of vinca alkaloids-phomopsin hybrids” (J Med Chem, 2014):

Experiments:
[1] = Inhibition of sheep brain tubulin assembly by UV-spectrophotometry; set-up: species or system Ovis aries
Summary of the method: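 Microtubule assembly run at 3 mg/mL tubulin; IC50 defined as the concentration inhibiting the rate of assembly by 50%.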

[2] = Antiproliferative activity against human U87 cells after 72 hrs; assay type: functional, cell-based, U-87MG ATCC; conditions: U-87 MG
Summary of the method: (§1)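 Cells exposed to compound for 72 h; IC50 taken as the concentration giving 50% inhibition of cell proliferation.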

[3] = tested on: K562; assay: Antiproliferative activity against human K562 cells after 72 hrs; assay type: functional, cell-based; conditions: K562, 72 h; summary of the method: as §1
[4] = tested on: MCF7; assay: Antiproliferative activity against human MCF7 cells after 72 hrs; assay type: functional, cell-based; conditions: MCF7, 72 h; summary of the method: as §1
[5] = tested on: HCT-116; assay: Antiproliferative activity against human HCT116 cells after 72 hrs; assay type: functional, cell-based; conditions: HCT-116, 72 h; summary of the method: as §1

IC50 [1] [nM]	IC50 [3] [nM]	IC50 [4] [nM]	IC50 [5] [nM]	SMILES	IC50 [2] [nM]
2100	2.7	0.7	–	CC[C@]1(O)C[C@@H]2CN(CCc3c([nH]c4ccccc34)[C@@](C(=O)OC)(c3cc4c(cc3OC)N(C)[C@H]3[C@@](O)(C(=O)OC)[C@H](OC(C)=O)[C@]5(CC)C=CCN6CC[C@]43[C@@H]65)C2)C1 [VINBLASTINE]	1
600	3.5	4	–	CCC1=C[C@@H]2CN(C1)Cc1c([nH]c3ccccc13)[C@@](C(=O)OC)(c1cc3c(cc1OC)N(C)[C@H]1[C@@](O)(C(=O)OC)[C@H](OC(C)=O)[C@]4(CC)C=CCN5CC[C@]31[C@@H]54)C2 [VINORELBINE]	2
1000	120	230	700	CCC1=C[C@@H]2CN(C1)C[C@H](CN1CCC[C@H]1C(=O)OC)Cc1c([nH]c3ccccc13)[C@@](C(=O)OC)(c1cc3c(cc1OC)N(C)[C@H]1[C@@](O)(C(=O)OC)[C@H](OC(C)=O)[C@]4(CC)C=CCN5CC[C@]31[C@@H]54)C2	25

Continued, molecule first:

SMILES	IC50 [1] [nM]	IC50 [3] [nM]	IC50 [4] [nM]	IC50 [5] [nM]	IC50 [2] [nM]
CCC1=C[C@@H]2CN(C1)C[C@H](CN1CCC[C@H]1C(=O)N[C@H](C(=O)OC)[C@@H](C)CC)Cc1c([nH]c3ccccc13)[C@@](C(=O)OC)(c1cc3c(cc1OC)N(C)[C@H]1[C@@](O)(C(=O)OC)[C@H](OC(C)=O)[C@]4(CC)C=CCN5CC[C@]31[C@@H]54)C2	2700	250	800	1000	400
CC[C@H](C)[C@H](NC(=O)[C@@H]1CCCN1C(=O)[C@H]1NC(=O)[C@H](C(C)C)NC(=O)[C@@H](NC)[C@@H](O)c2cc(Cl)c(O)c(c2)O[C@]1(C)CC)C(=O)NC(CC(=O)O)C(=O)O (mixture of isomers)	400	–	–	–	–
C=C(C)[C@@H]1NC(=O)[C@@H](NC)[C@@H](O)c2cc(Cl)c(O)c(c2)O[C@](C)(CC)[C@@H](C(=O)N2CC=C[C@H]2C(=O)N/C(C(=O)N/C(=C/C(=O)O)C(=O)O)=C(\C)CC)NC1=O [PHOMOPSIN A]	560	–	–	–	–
